High-throughput results: PubChem, PCMD
Sampled rows, rich in hits. Any-hit rate of the full collection: about 1%.
Thrombin inh = thrombin (human) inhibition | P00734 | alpha-thrombin, Boc-VPR-AMC fluorogenic substrate cleavage | inhibition, % at 5 µM | 220,000 compounds, 0.26% hits | AID 1046;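 active = inhibition at or above 40%; inactive = inhibition below 40%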;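 note: 0% = enzyme with no compound and 100% = wells without enzyme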
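Material: Human alpha-thrombin protein | Buffer or medium: pH 7.5 Tris-saline with Tween 20 | Reagent: Boc-VPR-AMC substrate, 15 µM final | Schedule: Reaction at ambient temperature | Detection: AMC fluorescence at 355 nm excitation and 460 nm emission | Evaluation: Percent inhibition scaled between no-compound controls and no-enzyme blanks | Controls: no-compound enzyme wells and no-enzyme blanks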
hK5 inh = kallikrein 5 (human) inhibition; recombinant hK5, fluorogenic AMC substrate cleavage; inhibition, % at 5 µM; 210,000 compounds, 0.59% hits; AID 873;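 active = inhibition of 40% or more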;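 note: 0% = enzyme controls without compound and 100% = no-enzyme blanks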
Target sequence (Q9Y337 67-293 limits assumed): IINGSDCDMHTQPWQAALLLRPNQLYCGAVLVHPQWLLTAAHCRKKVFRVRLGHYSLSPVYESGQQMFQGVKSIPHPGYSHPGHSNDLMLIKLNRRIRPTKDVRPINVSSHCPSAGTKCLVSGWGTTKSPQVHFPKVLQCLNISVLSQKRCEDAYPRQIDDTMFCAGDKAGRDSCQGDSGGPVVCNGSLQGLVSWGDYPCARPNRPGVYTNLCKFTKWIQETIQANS
FXIIa inh 1536 = blocks human coagulation factor XIIa protease activity | 220,000 compounds, 0.3% hits | inhibition, % at 5 µM | P00748 | purified FXIIa, Boc-QGR-AMC fluorogenic substrate, 2 h; in the data active = inhibition above about 40%;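 note: 0% = enzyme with no compound and 100% = blank without enzyme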
FXIa inh 1536 = blocks human coagulation factor XIa protease activity. P03951. purified FXIa, Boc-Glu-Ala-Arg-AMC fluorogenic substrate. inhibition, % at 5 µM. 220,000 compounds, 0.14% hits;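 active = inhibition of at least 40%; inactive = inhibition below 40%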;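 note: fluorescence of freed AMC excited at 355 nm; 0% = enzyme without compound and 100% = no enzyme blank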
The depositor's hits bear a star; i = inactive; . = no result shown.

SMILES	Thrombin inh	hK5 inh	FXIIa inh 1536	FXIa inh 1536
O=C(NNC(=O)c1cccs1)c1ccc(Br)o1	17	-14	18	43*
CC12COC3(C(=O)Nc4nccs4)CC1CCC32C (stereo not given)	12	72*	14	1
COC(=O)c1c([N+](=O)[O-])c(OC)c(OC)c(OC)c1[N+](=O)[O-]	-2	-5	-2	1
CC1=CC(=NOC(=O)c2cccc([N+](=O)[O-])c2)C=C(C)C1=O	2	-6	37	4
NNC(=O)c1cccc(Cn2cc(Br)c([N+](=O)[O-])n2)c1	-2	1	6	1
O=C(CSc1nc2ccccc2o1)c1cc2ccccc2oc1=O	81*	30	13	6
COc1ccc(C(=O)ON=C2C=C(C)C(=O)C(C)=C2)cc1	3	9	68*	18
COc1ccc(-n2c(SCC(=O)Nc3cc(C)on3)nc3c(c2=O)SCC3)cc1	22	102*	18	12
O=c1c(Cl)c(N2CCN(S(=O)(=O)c3ccc(F)cc3)CC2)cnn1-c1cccc(Cl)c1	-3	-5	0	-6
COc1ccc(C(=O)N/N=C/c2cc3ccccc3[nH]c2=O)cc1	34	21	60*	52*
N#CCC(=O)Nc1ccccc1C(=O)O	0	-7	13	-5
O=C(N/N=C/c1ccc(O)c(O)c1O)/C(=C/c1ccc([N+](=O)[O-])cc1)NC(=O)c1ccccc1	6	i	41*	27
COc1cccc(C(=O)N2CCSC2=S)c1	6	48*	9	15
Cc1ccc(NC(=O)/C(=C\c2ccc([N+](=O)[O-])cc2)NC(=O)c2ccccc2)cc1	4	-5	15	6
CC(=O)C1=C(C)OC(N)=C(C#N)C1c1ccncc1 (stereo not given)	-4	1	7	-22
O=C(CSc1nc2[nH]ncc2c(=O)[nH]1)N1CCCCC1	47*	36	15	3
CCS(=O)(=O)N1CCCC(c2nc(-c3cccc(OC)c3)no2)C1 (stereo not given)	15	40*	19	5
CCOC(=O)c1[nH]c2ccccc2c1NC(=S)Nc1ccccc1	43*	-9	15	6
CC(C)C(=O)n1nc(-c2cccnc2)nc1NCc1ccc(F)cc1	100*	.	1	3
Cc1nn2c(CN(C(=O)COc3ccccc3)c3ccccc3)nnc2c2ccccc12	-7	-17	-3	2
COc1ccc(C(=O)Nc2cccc(NC(C)=O)c2)cc1OC	2	0	14	7
N#CCn1c(C2CCCCC2)nc2ccccc2c1=O	0	-9	7	2
CC(=O)c1c(C)[nH]c(C(=O)CSc2nnc(C)s2)c1C	40	52*	25	28
Cc1ccc(S(=O)(=O)NCC(=O)OCC(=O)Nc2ncc(Cl)cc2Cl)cc1	8	4	71*	6
Cc1ccc(C)c(NC(=S)NCCc2c[nH]c3ccccc23)c1	10	42*	15	-8
SMILES	Thrombin inh	hK5 inh	FXIIa inh 1536	FXIa inh 1536
Cc1cc(C)cc(C(=O)N2CCC(C(N)=O)CC2)c1	-5	13	30	7
COCCNC(=O)CSc1nc2ccccc2c(=O)n1CCC(=O)N1CCN(c2ccccc2)CC1	0	-30	4	-6
COc1cc(C(=O)O/N=C2\C=CC(=O)C(C)=C2)cc(OC)c1OC	4	1	96*	12
Cc1ccc(C)c(C2=CSC3=NS(=O)(=O)CCN23)c1	-19	6	-6	6
CCC(=O)Nc1nc(-c2ccccc2)nc(SC)c1C(C)=O	-23	-4	5	-9
CSc1nc(-c2ccccc2)nc(N2CCCC2)c1C(C)=O	0	-3	11	-2
Cc1ccc(NC(=O)c2ccc3ccccc3n2)cc1S(=O)(=O)N1CCOCC1	48*	15	24	28
CCOC(=O)CC1C(=O)NCCN1Cc1cccc(C(F)(F)F)c1 (stereo not given)	-7	40*	-4	-8
Nc1nc(CN2CCOCC2)cs1	0	-4	15	1
CCOc1ccc(NC(=O)CN2C(=O)/C(=C3\SC(=S)N(C4CCS(=O)(=O)C4)C3=O)c3ccccc32)cc1 (stereo not given)	3	36	22	53*
O=[N+]([O-])c1cc(S(=O)(=O)Nc2cccc(Cl)c2)ccc1N/N=C/c1ccc(N2CCOCC2)cc1	-2	6	8	-1
CCC(C(=O)OCC(=O)Nc1ccc(SC(F)F)cc1)c1ccccc1 (stereo not given)	51*	24	-2	3
